Compound activity (PubChem BioAssay)
T cruzi inh: T. cruzi replication inhibition; inhibition, % (concentration not given with the values); T. cruzi beta-gal in NIH3T3, luminescence, 90 h; AID 1885; actives 1.4% (n = 300,000);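 active = mean inhibition across valid replicates above about 55%, limit read from the data; inconclusive = mean below that limit but half or more replicates reach it; inactive = mean below it, under half of replicates reach it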;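 also: signal also drops with host cell toxicity which is not excluded here; 0% = plate median of DMSO wells and 100% = zero luminescence signal; higher percent means less beta-gal luminescence so fewer parasites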
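System: Mouse NIH/3T3 fibroblasts infected with β-gal-expressing T. cruzi Tulahuen C4 | Quantity: NIH/3T3 cells, 5,000 per well | Reagent: 5000 reporter trypomastigotes per well | Dosing: Compound pinned at 50 nL/well, DMSO | Schedule: 3 h host attachment, then at least 90 h co-culture | Detection: GalScreen luminescence, 60 min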
pCIP destab: compounds decreasing mouse p/CIP protein stability; decrease of EGFP signal, % at 10 µM; actives 0.01% (n = 290,000); F442A p/CIP-EGFP cells, EGFP fluorescence, 16 h;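 active = EGFP signal decrease of at least 30% at 10 µM or well 3 SD below plate mean, unless failing retest; inactive = the rest, including hits failing retest or dose response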
Target sequence (Q05BA5 1-1403): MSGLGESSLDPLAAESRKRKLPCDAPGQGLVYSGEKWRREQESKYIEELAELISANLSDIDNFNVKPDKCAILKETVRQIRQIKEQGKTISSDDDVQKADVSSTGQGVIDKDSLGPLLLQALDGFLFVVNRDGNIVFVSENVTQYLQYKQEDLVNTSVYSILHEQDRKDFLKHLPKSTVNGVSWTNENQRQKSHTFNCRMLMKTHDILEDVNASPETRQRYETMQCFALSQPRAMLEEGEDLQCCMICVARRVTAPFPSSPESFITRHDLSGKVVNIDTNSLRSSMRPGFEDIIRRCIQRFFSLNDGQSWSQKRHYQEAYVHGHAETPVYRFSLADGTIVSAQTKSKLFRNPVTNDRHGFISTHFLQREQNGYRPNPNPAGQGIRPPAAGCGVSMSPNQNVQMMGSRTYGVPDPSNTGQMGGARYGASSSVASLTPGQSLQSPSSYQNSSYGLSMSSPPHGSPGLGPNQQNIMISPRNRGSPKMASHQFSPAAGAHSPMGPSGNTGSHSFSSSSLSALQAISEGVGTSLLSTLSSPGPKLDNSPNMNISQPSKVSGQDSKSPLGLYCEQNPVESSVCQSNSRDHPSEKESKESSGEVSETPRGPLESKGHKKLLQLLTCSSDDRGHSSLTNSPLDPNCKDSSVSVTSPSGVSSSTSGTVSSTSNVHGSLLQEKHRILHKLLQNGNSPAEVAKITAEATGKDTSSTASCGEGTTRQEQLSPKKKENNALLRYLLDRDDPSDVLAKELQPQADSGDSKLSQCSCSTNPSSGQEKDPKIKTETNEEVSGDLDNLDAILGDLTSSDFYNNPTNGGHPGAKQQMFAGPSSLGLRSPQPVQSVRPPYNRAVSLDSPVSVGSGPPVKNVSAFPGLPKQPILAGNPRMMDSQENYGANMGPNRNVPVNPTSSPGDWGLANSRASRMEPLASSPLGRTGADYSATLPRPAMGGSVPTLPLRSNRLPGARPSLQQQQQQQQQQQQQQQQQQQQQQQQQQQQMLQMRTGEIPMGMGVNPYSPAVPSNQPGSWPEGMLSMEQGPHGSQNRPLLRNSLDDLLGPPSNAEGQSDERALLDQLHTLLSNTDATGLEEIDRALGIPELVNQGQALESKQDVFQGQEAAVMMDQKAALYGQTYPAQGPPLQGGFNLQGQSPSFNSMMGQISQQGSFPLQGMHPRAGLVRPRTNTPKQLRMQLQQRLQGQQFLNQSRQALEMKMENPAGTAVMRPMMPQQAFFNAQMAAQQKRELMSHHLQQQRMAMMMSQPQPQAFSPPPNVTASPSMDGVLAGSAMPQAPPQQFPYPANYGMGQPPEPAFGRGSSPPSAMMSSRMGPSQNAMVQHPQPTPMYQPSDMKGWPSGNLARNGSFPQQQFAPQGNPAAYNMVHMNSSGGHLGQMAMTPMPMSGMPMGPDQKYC
UBC13 polyUb: human UBC13 polyubiquitination inhibition | P61088 | UBC13 polyubiquitin chain formation, TR-FRET | inhibition, % at 20 µM | actives 0.47% (n = 330,000) | AID 485273; in the data active = inhibition above about 45%, passing the limit was not always enough; inconclusive = no clear call, values can overlap the other calls
PP1 inh: PP1-alpha (human) inhibition in PP5 counter-screen. P62136. purified PP1alpha, OMFP fluorescence. inhibition, % at 6.7 µM. actives 0.9% (n = 320,000). AID 2235;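 active = inhibition above the mean inhibition of all tested compounds plus 3 SD, computed separately for each screening campaign, cut at about 15% in these data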
AI-2 QS modul: modulators of Vibrio harveyi AI-2 quorum sensing system; Vibrio harveyi JMH597 AI-2 luminescence/OD600 ratio, 9 h; stronger effect = lower value; strain lacks LuxN and CqsS sensors; 0 = neutral-control median; activity change, % at 7.5 µM; actives 0.4% (n = 300,000); AID 2094; in the data active = activity change below about -75%, passing the limit was not always enough; inconclusive = no clear call, values can overlap the other calls;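 also: luminescence divided by OD600 gain over 9 h not by final OD600 alone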
Casp3 UBC13 ctr: inhibits human caspase-3 in UBC13 counter-screen; shares compounds with UBC13 polyUb; Recombinant caspase-3, Caspase-Glo 3/7 luminescence, 60 min; inhibition, % at 20 µM; actives 4% (n = 1,400); AID 488856;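 active = mean inhibition across replicates above about 26%, limit read from the data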;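 also: plate controls were DMSO with caspase-3 for no effect and DMSO wells lacking enzyme for full effect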
UBC13 confirm: human UBC13 polyubiquitin inhibition, confirmed; actives 68% (n = 1,400); UBC13 polyubiquitination, TR-FRET, biochemical; shares compounds with UBC13 polyUb; inhibition, % at 10 µM; AID 488859; in the data active = inhibition above about 45%; inconclusive = no clear call, values can overlap the other calls
An asterisk follows results filed as active; ? = inconclusive; nt = no result given. This is a sample that favours compounds with a hit; in the whole collection about 2.8% have one here.

SMILES | T cruzi inh | pCIP destab | UBC13 polyUb | PP1 inh | AI-2 QS modul | Casp3 UBC13 ctr | UBC13 confirm
NCCCC[C@@H]1NC(=O)c2cc([N+](=O)[O-])cc(F)c2NCCCC[C@@H](C(N)=O)NC(=O)CNC1=O | -5 | -3 | 85* | -1 | 9 | -4 | 77*
CCN1CCN(CCCNC(=O)c2ccc(/C=C3/Sc4ccccc4N(Cc4ccccc4F)C3=O)cc2)CC1 | 57* | 0 | 46* | -1 | 27 | 0 | 54*
CCCCCCCCOC(=O)c1c(CSC(=N)N)n(C)c2cc(Br)c(OC(C)=O)cc12 | 22 | 6 | 96* | 17* | 29 | 4 | 114*
NCCCCCc1cn([C@@H](CCC(=O)O)C(=O)NCCCCCCCCCCC(=O)N2CCNCC2)nn1 | nt | nt | 5 | -2 | nt | nt | nt
Nc1c(-c2ccccc2)cnn1-c1cccc(Cl)c1 | -6 | -6 | 7 | 1 | 11 | nt | nt
Cc1c(C(=O)Nc2ccc(S(=O)(=O)N(C)C3CCN(C)CC3)cc2)oc2ccccc12 | nt | nt | 56* | 3 | nt | -2 | 34
COc1ccccc1NC(=O)c1cc(S(=O)(=O)NCc2ccccc2)ccc1F | 12 | 15 | 63* | 1 | -15 | 0 | 75*
Cc1ccc(NC2=CC(=O)CC(c3ccccc3)C2)cc1 (stereo unspecified) | -2 | 3 | 45* | -1 | 13 | -2 | 0
Cc1cccc2c1cnn2C(=O)Nc1ccccc1Cl | 3 | 13 | 4 | -6 | 34 | nt | nt
O=C1c2cccc3cccc(c23)C(=O)N1CCN1CCN(CC(O)COc2ccccc2)CC1 (stereo unspecified) | 29 | 5 | 54* | -7 | 18 | 0 | 16
COc1ccc(OC2CCN(C(=O)Nc3ccc(C)cc3)CC2)cc1 | -8 | -3 | 4 | -4 | -2 | nt | nt
COc1cc(C(CCN2CCCC(C)C2)c2c(OC)cc(OC)c3c(-c4ccccc4)cc(=O)oc23)cc(OC)c1OC (stereo unspecified) | 48 | 4 | 65* | 7 | 12 | -3 | 30
CC(=O)N1CCC(c2c[nH]c3ccccc23)CC1 | -10 | -12 | 4 | -4 | 20 | nt | nt
Cc1cccn2c(=O)c(C=O)c(N3CCCCCC3)nc12 | 16 | -14 | 55* | 5 | -1 | 3 | 64*
O=C(Nc1ccccc1N1CCOCC1)C1=NN(c2c(F)c(F)cc(F)c2F)C(=O)CC1 | nt | nt | 10 | -4 | nt | nt | nt
Oc1ccc(Cn2ccnc2)c2cccnc12 | 25 | -1 | -10 | 4 | 17 | nt | nt
O=C(COc1cccc(C(F)(F)F)c1)Nc1ccc(S(=O)(=O)N2CCCCC2)cc1 | 14 | nt | -6 | 5 | -18 | nt | nt
O=C(CCCn1c(=O)c2ccccc2n(Cc2cccc(F)c2)c1=O)NC1CCN(Cc2ccccc2)CC1 | 31 | 4 | 100* | -1 | 27 | 4 | 112*
Oc1ccc(CN2CCN(Cc3ccccc3)CC2)c2cccnc12 | 64* | nt | 66* | 7 | 38 | 0 | 103*
CC[C@H](C)Cc1cn([C@@H](CCCCN)C(=O)NCCCCCCCCCCC(=O)N2CCNCC2)nn1 | -46 | nt | 47* | -1 | -20 | 2 | 45*
CC(C)Cn1c(=O)c(C(=O)Nc2ccccc2S(N)(=O)=O)c(O)c2ccccc21 | -14 | 3 | 69* | 4 | 14 | -3 | 2
CCOc1ccc(OCC)c(NC(=O)CN2CCN(c3cccc(C)c3)CC2)c1 | 39 | -1 | 1 | 0 | 36 | nt | nt
COc1ccc(S(=O)(=O)N2CCOCC2)cc1NC(=O)C1CC1 | nt | nt | -10 | nt | nt | nt | nt
C[C@@H](C(=O)Nc1ccc(OC(F)F)c(Cl)c1)N1C(=O)C2CC=CCC2C1=O (stereo partly specified) | nt | nt | 0 | nt | nt | nt | nt
CN(C)c1ccc(NC(=O)CN2CCC(NC(=O)C3CCCCC3)CC2)cc1 | -3 | -2 | 64* | 1 | 8 | -2 | 82*
SMILES | T cruzi inh | pCIP destab | UBC13 polyUb | PP1 inh | AI-2 QS modul | Casp3 UBC13 ctr | UBC13 confirm
CC(C)n1ncc2c(C(=O)Nc3ccc(S(N)(=O)=O)cc3)cc(C3CC3)nc21 | nt | nt | 75* | 4 | nt | 0 | 49*
Cc1cccc(CN2CCSCC2)c1 | -12 | -13 | 2 | 1 | 8 | nt | nt
O=S(=O)(/C=C/c1ccccc1)N1CCOCC1 | 9 | 0 | 7 | 0 | 24 | nt | nt
COC(=O)c1ccc(NC(=O)c2nc(S(=O)(=O)Cc3cccc(C)c3)ncc2Cl)cc1 | -9 | -14 | 15 | 3 | 21 | nt | nt
CCc1ccc(OCC(=O)NNC(=O)c2cnccn2)c(Br)c1 | -7 | 5 | 53* | -3 | 27 | 4 | 41
COc1ccc(-c2oc3ncnc(N)c3c2-c2ccccc2)cc1 | 7 | -8 | 81* | -2 | 12 | -2 | 81*
COc1cc2sc(-c3ccc(S(C)(=O)=O)cc3)c(C(=O)NCCCCO)c2cc1OC | nt | nt | 46* | nt | nt | 3 | 43
NS(=O)(=O)c1ccc(NC(=O)N2c3ccccc3Sc3ccccc32)cc1 | 8 | 1 | 46* | -3 | 55 | 1 | -2
CCN(CC)C(=O)n1c(Cc2ccccc2)nc2ccccc21 | -5 | -6 | -10 | 1 | nt | nt | nt
Cn1c(=O)c2c(SCC(=O)N3CCN(c4ccccc4)CC3)nc(C3CC3)nc2n(C)c1=O | 7 | 3 | 63* | 1 | 15 | -2 | ?
Cc1c(NC(=O)CSCc2c(F)cccc2Cl)c(=O)n(-c2ccccc2)n1C | 10 | -10 | -4 | 2 | 26 | nt | nt
CCOc1ccc(S(=O)(=O)NCc2cccnc2)cc1C(C)C | -14 | 7 | -1 | 0 | 19 | nt | nt
COc1ccc(-c2oc(=O)c3cc(OC)c(OC)cc3c2C#CC2(O)CCCCC2)cc1 | nt | nt | 47* | nt | nt | 4 | 40
Cc1ccc(-n2nnnc2SCCNS(=O)(=O)c2ccccc2)cc1C | 11 | -9 | 3 | 0 | 17 | nt | nt
C#CCOCCOCCOCCNc1nc(N2CCN(C(=O)CCCCCCCCCCNC(=O)Cn3cc(CCCCCN)nn3)CC2)nc(N2CCN(C(=O)CCCCCCCCCCNC(=O)[C@@H]([C@H](C)O)n3cc(C)nn3)CC2)n1 | nt | nt | 116* | 9 | nt | 0 | 118*
